In data set [1] the test system is Salmonella enteritidis. Description: Antibacterial activity against Salmonella enteritidis CICC 21527 assessed as bacterial growth inhibition incubated for 18 to 24 hrs by microtiter broth dilution method. It is filed as functional, Salmonella enterica subsp. enterica serovar Enteritidis. The conditions noted are these: Salmonella enterica, time 18-24 hrs. An outline of the steps: (§1)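 Log-phase cells (grown overnight at 37 °C, subcultured in MHB) diluted to 10^5 CFU/mL in MHB and mixed 1:1 with serial peptide dilutions prepared in 0.01% acetic acid/0.2% BSA. Incubated 37 °C for 18-24 h. MIC is the lowest concentration giving no growth by OD492. Reported as the average of 3-5 independent experiments.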
Background: Broth dilution looks for growth in wells or tubes with falling amounts of substance.

Data set [2] has as its system RAW264.7. Description: Cytotoxicity against mouse RAW264.7 cells assessed as increase in cell viability at 64 uM incubated for 24 hrs by MTT assay relative to control. The data set is classed as cell-based. The settings on record: raw264.7, 24 h. An outline of the steps: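 RAW264.7 macrophages were grown in DMEM with 10% FBS, 2 mM glutamine and penicillin/streptomycin at 37 °C in 5% CO2. Cells seeded at 1.0-2.0 × 10^4 per well and treated with peptide (final 0.25-64 µM) for 24 h at 37 °C. MTT at 0.5 mg/mL added for 4 h, formazan dissolved in DMSO, read at 570 nm.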
In general terms: Formazan colour is commonly taken as a measure of viable cells.

In data set [3] the test system is Vibrio parahaemolyticus. Description: Antibacterial activity against Vibrio parahaemolyticus CICC 21617 assessed as bacterial growth inhibition incubated for 18 to 24 hrs by broth dilution method. The settings on record: time 18-24 hrs. It is filed as functional. Put shortly: as §1
Data set [4] concerns Erythrocyte. Description: Hemolytic activity against human red blood cells assessed as concentration required to cause 10% hemoglobin release measured after 1 hr by microplate reader analysis. It is filed as ADME, cell-based. Put shortly: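 Fresh heparinized human RBCs washed three times in 10 mM PBS pH 7.4 and resuspended to about 1% (v/v) (5.4 × 10^8 cells/mL). Mixed 1:1 with peptide in PBS for 1 h at 37 °C, then centrifuged. Supernatant hemoglobin read at A540. PBS set as 0% and 0.1% Triton X-100 as 100% hemolysis. MHC is the concentration causing 10% hemolysis.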

The nature of data set [5]: Hemolytic activity against human red blood cells assessed as hemoglobin release at 64 uM measured after 1 hr by microplate reader analysis relative to control. The data set is classed as ADME, cell-based, Erythrocyte. The settings on record: read-out: Activity. Put shortly:
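Fresh heparinized human RBCs washed in 10 mM PBS pH 7.4, ~1% (v/v) suspension mixed 1:1 with peptide in PBS, 1 h at 37 °C; after centrifugation, supernatant absorbance at 540 nm. Percent hemolysis relative to PBS (0%) and 0.1% Triton X-100 (100%).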

For data set [6], the system named is Micrococcus luteus. Description: Antibacterial activity against Micrococcus luteus CMCC 28001 assessed as bacterial growth inhibition incubated for 18 to 24 hrs by microtiter broth dilution method. It is filed as functional. The conditions noted are these: time 18-24 hrs. Put shortly:
as §1

The test system of data set [7] is Candida albicans. Description: Antifungal activity against Candida albicans ATCC 10231 assessed as fungal growth inhibition incubated for 18 to 24 hrs by microtiter broth dilution method. It is filed as functional. The conditions noted are these: time 18-24 hrs. An outline of the steps: as §1
The nature of data set [8]: Therapeutic index, ratio of MHC10 for human RBC to geometric mean of peptide MIC for Staphylococcus aureus ATCC 29213. It is filed as toxicity. The conditions noted are these: human red blood cells (RBC), pooled result: one value given for 9 cell lines, strains, targets or settings, read-out: TI. Put shortly:
(§2)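 Therapeutic index = MHC (peptide concentration giving 10% hemolysis of human RBCs, 1 h, 37 °C, A540) divided by geometric mean of MICs from broth microdilution (10^5 CFU/mL in MHB, 37 °C, 18-24 h, OD492).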

The test system of data set [9] is Bacillus pumilus. Description: Antibacterial activity against Bacillus pumilus CMCC 63202 assessed as bacterial growth inhibition incubated for 18 to 24 hrs by microtiter broth dilution method. It is filed as functional. The settings on record: time 18-24 hrs. Put shortly:
as §1

A short description of data set [10]: Therapeutic index, ratio of MHC10 for human RBC to geometric mean of peptide MIC for Escherichia coli O157:H7 CICC 21530. The conditions noted are these: human red blood cells (RBC), pooled result: one value given for 11 cell lines, strains, targets or settings, read-out: TI. The data set is classed as toxicity. Put shortly:
as §2

Data set [11] deals with Salmonella paratyphi. Description: Antibacterial activity against Salmonella paratyphi A CICC 20501 assessed as bacterial growth inhibition incubated for 18 to 24 hrs by microtiter broth dilution method. It is filed as functional, Salmonella enterica subsp. enterica serovar Paratyphi A. The settings on record: Salmonella enterica, time 18-24 hrs. Put shortly: (§3)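 Log-phase bacteria grown at 37 °C in MHB, diluted to 10^5 CFU/mL, mixed 1:1 with serial peptide dilutions (peptide diluted in 0.01% acetic acid, 0.2% BSA); 37 °C for 18-24 h. MIC read by OD492 as lowest concentration giving no growth; mean of 3-5 independent experiments.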

In data set [12] the test system is Salmonella enterica subsp. enterica serovar Paratyphi B. Description: Antibacterial activity against Salmonella paratyphi B CICC 21495 assessed as bacterial growth inhibition incubated for 18 to 24 hrs by microtiter broth dilution method. The settings on record: time 18-24 hrs. The data set is classed as functional. Put shortly:
as §3

Data set [13] concerns Shigella flexneri. Description: Antibacterial activity against Shigella flexneri CMCC 51571 assessed as bacterial growth inhibition incubated for 18 to 24 hrs by microtiter broth dilution method. The data set is classed as functional. The settings on record: time 18-24 hrs. Put shortly: as §1
Data set [14] deals with Bacillus cereus. Description: Antibacterial activity against Bacillus cereus CMCC 63301 assessed as bacterial growth inhibition incubated for 18 to 24 hrs by microtiter broth dilution method. It is filed as functional. The conditions noted are these: time 18-24 hrs. An outline of the steps:
as §1

In data set [15] the test system is Pseudomonas fluorescens. Description: Antibacterial activity against Pseudomonas fluorescens CICC 21620 assessed as bacterial growth inhibition incubated for 18 to 24 hrs by microtiter broth dilution method. It is filed as functional. The settings on record: time 18-24 hrs. Put shortly: as §1
Data set [16] has as its system Salmonella enterica. Description: Antibacterial activity against Salmonella choleraesuis ATCC 13312 assessed as bacterial growth inhibition incubated for 18 to 24 hrs by broth dilution method. The data set is classed as functional. The conditions noted are these: time 18-24 hrs. Put shortly:
as §3

For data set [17], the system named is Cell membrane. Description: Induction of cell membrane depolarization in Escherichia coli O157:H7 CICC 21530 assessed as increase in fluorescence intensity at 0.5 to 2 times MIC preincubated for 90 mins followed by KCl addition and measured after 15 to 30 mins by DiSC3-5 staining based fluorescence spectroscopic technique. The conditions noted are these: time 105-120 min. It is filed as subcellular.

Data set [18] relates to Salmonella paratyphi. Description: Antibacterial activity against Salmonella paratyphi C CICC 21512 assessed as bacterial growth inhibition incubated for 18 to 24 hrs by microtiter broth dilution method. The data set is classed as functional. The settings on record: Salmonella enterica, time 18-24 hrs. An outline of the steps: as §3
In data set [19] the test system is Cell membrane. Description: Induction of inner membrane permeabilization in Escherichia coli O157:H7 CICC 21530 assessed as cytoplasmic beta-galactosidase release at 1 times MIC using ONPG as substrate by […]. The data set is classed as subcellular.
Data set [20] relates to Staphylococcus aureus. Description: Antibacterial activity against Staphylococcus aureus GIM 1.160 assessed as bacterial growth inhibition incubated for 18 to 24 hrs by microtiter broth dilution method. It is filed as functional. The conditions noted are these: time 18-24 hrs. Put shortly: as §1
Data set [21] relates to Escherichia coli. Description: Antibacterial activity against Escherichia coli ATCC 35150 assessed as bacterial growth inhibition incubated for 18 to 24 hrs by microtiter broth dilution method. It is filed as functional. The settings on record: time 18-24 hrs. An outline of the steps:
as §1

In data set [22] the test system is Escherichia coli. Description: Antibacterial activity against Escherichia coli ATCC 25922 assessed as bacterial growth inhibition incubated for 18 to 24 hrs by microtiter broth dilution method. The data set is classed as functional. The conditions noted are these: time 18-24 hrs. Put shortly:
as §1

For data set [23], the system named is Salmonella typhimurium. Description: Antibacterial activity against Salmonella typhimurium CMCC 51005 assessed as bacterial growth inhibition incubated for 18 to 24 hrs by microtiter broth dilution method. It is filed as functional, Salmonella enterica subsp. enterica serovar Typhimurium. The conditions noted are these: Salmonella enterica, time 18-24 hrs. Put shortly:
as §1

The subject of data set [24] is Staphylococcus aureus. Description: Antibacterial activity against methicillin resistant Staphylococcus aureus ATCC 43300 assessed as bacterial growth inhibition incubated for 18 to 24 hrs by microtiter broth dilution method. It is filed as functional. The settings on record: time 18-24 hrs. An outline of the steps: as §3
The subject of data set [25] is Escherichia coli. Description: Antibacterial activity against Escherichia coli O157:H7 CICC 21530 assessed as bacterial growth inhibition incubated for 18 to 24 hrs by microtiter broth dilution method. It is filed as functional. The conditions noted are these: time 18-24 hrs. An outline of the steps: as §3

Structures are written as SMILES. Values after ≈ are worked out from the molar mass of the structure shown. Active and inactive are the calls of the source.

The text below walks through data of ChEMBL document CHEMBL4765236, “Insights into the Antimicrobial Activity and Cytotoxicity of Engineered α-Helical Peptide Amphiphiles” (J Med Chem, 2016).

What is called MIC is the smallest concentration in the dilution series that meets the test's criterion for growth inhibition. On to `CC[C@H](C)[C@H](NC(=O)CN)C(=O)NCC(=O)N[C@@H](C)C(=O)N[C@H](C(=O)N[C@@H](CC(C)C)C(=O)N[C@@H](CCCCN)C(=O)N[C@H](C(=O)N[C@@H](CC(C)C)C(=O)N[C@H](C(=O)N[C@H](C(=O)NCC(=O)N[C@@H](CC(C)C)C(=O)N1CCC[C@H]1C(=O)N[C@@H](C)C(=O)N[C@@H](CC(C)C)C(=O)N[C@H](C(=O)N[C@@H](CO)C(=O)N[C@@H](Cc1c[nH]c2ccccc12)C(=O)N[C@H](C(=O)N[C@@H](CCCCN)C(=O)N[C@@H](CCCNC(=N)N)C(=O)N[C@@H](CCCCN)C(=O)N[C@@H](CCCNC(=N)N)C(=O)N[C@@H](CCC(N)=O)C(=O)N[C@@H](CCC(N)=O)C(N)=O)[C@@H](C)CC)[C@@H](C)CC)[C@@H](C)O)[C@@H](C)O)C(C)C)C(C)C` [MELITTIN], for which the MIC in data set [1] came to 1.41 µM (≈ 4.01 µg/mL); in data set [3], 1.41 µM (≈ 4.01 µg/mL); in data set [6] it was 0.7 µM (≈ 1.99 µg/mL); in data set [7], 2.81 µM (≈ 8 µg/mL); in data set [9], 0.35 µM (≈ 0.996 µg/mL); in data set [11], 0.7 µM (≈ 1.99 µg/mL). The MIC in data set [12] is 0.35 µM (≈ 0.996 µg/mL); in data set [13] it was 0.7 µM (≈ 1.99 µg/mL); in data set [14], 1.41 µM (≈ 4.01 µg/mL); in data set [15], 1.41 µM (≈ 4.01 µg/mL); in data set [16], 0.7 µM (≈ 1.99 µg/mL); in data set [18] it was 0.7 µM (≈ 1.99 µg/mL). The Activity in data set [2] is given as 1.85%. In data set [4], the MHC10 came out at 0.35 µM. In [5], the hemolysis at 1 h, 64 µM is 63.7%. In addition, the selectivity ratio in [8] came out at 0.43; in data set [10], 0.44. Moreover, the result in [17] and in data set [19] was Active.
Take `CN[C@H](CC(C)C)C(=O)N[C@H]1C(=O)N[C@@H](CC(N)=O)C(=O)N[C@H]2C(=O)N[C@H]3C(=O)N[C@H](C(=O)N[C@H](C(=O)O)c4cc(O)cc(O)c4-c4cc3ccc4O)[C@H](O)c3ccc(c(Cl)c3)Oc3cc2cc(c3O[C@@H]2O[C@H](CO)[C@@H](O)[C@H](O)[C@H]2O[C@H]2C[C@](C)(N)[C@H](O)[C@H](C)O2)Oc2ccc(cc2Cl)[C@H]1O` [VANCOMYCIN]: the MIC in [20] was 1.38 µM (≈ 2 µg/mL); in [21], more than 88.3 µM; in [22], 88.3 µM (≈ 128 µg/mL); in [1] it was 44.2 µM (≈ 64 µg/mL); in [23] it was more than 88.3 µM; in [3], 88.3 µM (≈ 128 µg/mL). The MIC in data set [6] is 0.69 µM (≈ 1 µg/mL); in data set [24], 1.38 µM (≈ 2 µg/mL); in data set [7], more than 88.3 µM; in [9], 0.35 µM (≈ 0.507 µg/mL); in data set [25], more than 88.3 µM; in data set [11] it was more than 88.3 µM. Further, the MIC in [12] was 88.3 µM (≈ 128 µg/mL); in data set [13] it was 88.3 µM (≈ 128 µg/mL); in data set [14], 0.17 µM (≈ 0.246 µg/mL); in data set [15] it was 0.35 µM (≈ 0.507 µg/mL); in [16], more than 88.3 µM; in data set [18], 88.3 µM (≈ 128 µg/mL). Besides, the MHC10 in [4] is more than 88.32 µM.
